# AP ELISA ortho – alternative complement pathway inhibitors, primary screen, biochemical, ELISA, human serum, orthogonally pooled compounds; LPS-coated ELISA, C3 deposition; tested in compound mixtures; 62,000 tested, 0.08% active; AID 1235, 2008; inhibition, % at 5 µM;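 active = inhibition above 30% in each of the two pooled mixtures holding the compound, so the lower value exceeds 30%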;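 note: 0% = serum in Mg-EGTA without compound and 100% = EDTA serum blank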
#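 Assay system: Human serum alternative complement pathway, C3 deposition on LPS-coated wells | Incubation: 1 h serum-compound exposure at 37 °C | Doses: 5 µM per compound in ten-compound mixtures | Read-out: Percent inhibition | Technique: ELISA with HRP anti-human C3 antibody, TMB substrate, absorbance 450 nm | Replication: Two pool placements per compound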
# HER2 expr 66K – inhibitors of Her2 protein expression, primary screen, SKBR-3 cells, AlphaScreen, 66K library; SKBR-3 HER2 protein level, 18-24 h; stronger effect = lower value; HER2 level % of control, % at 10 µM; 65,000 tested, 0.69% active; AID 645, 2007;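 active = HER2 level under 5% of the carrier-only control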;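 note: 100% = DMSO carrier and 0% = 500 nM PU-H71 HSP90 inhibitor; lower value means stronger loss of Her2 protein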
# MMP13 inh – human MMP13 inhibitors, primary screen, biochemical, FRET peptide cleavage | Collagenase 3 (Homo sapiens), P45452 | MMP-13 fTHP FRET cleavage, Mca fluorescence | inhibition, % at 4 µM | 65,000 tested, 0.07% active;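 active = inhibition above the mean of compound-free control plate wells plus 3 SD, cut at about 14% in these data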;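 note: 0% = DMSO wells and 100% = wells with reference MMP-13 inhibitor after basal subtraction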
# E coli RNAP – E. coli RNAP inhibitors, biochemical; DNA-directed RNA polymerase subunit beta (Escherichia coli (strain K12)), P0A8V2; E. coli RNA polymerase, fluorescence transcription assay; inhibition, %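 (tested at 10 µM)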; 62,000 tested, 0.2% active; in the data active = inhibition above about 20%;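 note: 0% = enzyme without compound and 100% = no enzyme blank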
# TNAP act mid DEA – human TNAP enzyme activators, primary screen, biochemical, luminescent, intermediate phosphate acceptor level. purified TNAP, CDP-star luminescence, 100 mM DEA, 30 min; stronger effect = higher value; scale: 0 levamisole-inhibited, 1 vehicle-only enzyme. 64,000 tested, under 10 active. AID 813, 2007. activation factor at 20 µM. Alkaline phosphatase, tissue-nonspecific isozyme (Homo sapiens), P05186;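 active = activation factor of at least 2 at 20 µM, relative to controls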
# SKBR3 24h inh – SK-BR-3 proliferation inhibitors, primary screen, cell-based, human, 24 h. 41,000 tested, 0.47% active. AID 847, 2007. SK-BR-3 viability, CellTiter-Glo ATP luminescence; stronger effect = lower value. viability, % at 10 µM;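 active = viability at or below the median of all test compounds minus 3 SD, in both replicates if run twice, cut at about 45% in these data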;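 note: 100% = median untreated cell wells and 0% = median positive control drug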
# Active calls of the source: *; · = no result given. A selection: hits, their analogues and other compounds. The true share with any hit is near 1.2%.
SMILES,AP ELISA ortho,HER2 expr 66K,MMP13 inh,E coli RNAP,TNAP act mid DEA,SKBR3 24h inh
c1ccc(Nc2nc(-c3cccs3)cs2)nc1,9.8,58.6,2.6,6.1,0.8,122.1
CN1CCN(C(=O)Cn2c(=O)oc3cc(S(=O)(=O)NCc4ccccc4)ccc32)CC1,10.0,76.9,3.0,4.7,0.9,·
N#CCSc1nnc(COc2ccc3ccccc3c2)o1,-4.4,88.9,4.2,2.3,0.9,81.0
c1ccc(-c2cccc(-c3ccccn3)n2)nc1,12.3,54.3,5.6,-6.2,1.1,75.3
CC1CCN(CCCNC(=O)c2cc3sccc3n2C)CC1,0.5,88.8,-144.0,3.0,0.9,42.0*
Cc1ccc2[nH]c(C)c(CN(C)C3CCN(C)CC3)c(=O)c2c1,2.6,86.6,1.6,2.9,1,25.6*
COc1cccc(N2CCN(c3c4c(nc5ncnn35)CCC4)CC2)c1,0.1,110.5,2.9,9.4,1,24.5*
CC(NS(=O)(=O)c1ccc(F)cc1)C(c1cccs1)N1CCN(C)CC1 (centres undefined),-9.3,124.7,4.5,21.5*,0.9,·
CCOC(=O)c1ccc(N=c2sc(C(=O)OC)cc(=O)n2Cc2ccco2)cc1,7.4,2.9*,7.0,9.4,0.9,·
Nc1c(S(=O)(=O)c2cccc(Cl)c2)c2nc3ccccc3nc2n1/N=C/c1ccc(O)c(O)c1,14.3,-13.1*,3.0,-2.1,0.9,2.7*
C=CCn1cnc2c(c1=O)c1nc3ccccc3nc1n2/N=C/c1cccc(OC)c1,10.0,69.1,-5.5,6.8,0.9,95.1
Cc1onc(-c2ccccc2)c1C(=O)Nc1cccc(C#N)c1,3.9,72.6,1.3,0.3,0.8,·
CC(C)C[C@H](N)c1nnc(S(=O)(=O)Cc2ccc(F)cc2)o1,14.0,51.1,-3.9,7.9,0.9,32.7*
O=C1C(Cl)=C(NCC2CCCO2)C(=O)N1CCc1ccccc1 (centres undefined),6.4,79.5,-1.2,0.7,0.9,81.5
COc1cccc(C(=O)Nc2cc(=O)n(C)c(=O)n2C)c1,10.0,114.5,-0.5,1.1,1,·
CN1C(=O)/C(=C2/C=Cc3ccccc3N2CCCS(=O)(=O)O)SC1=S,-3.0,117.6,18.4*,6.0,0.6,·
Cc1noc(C)c1S(=O)(=O)Nc1ccc(C(=O)N2CCc3ccccc3C2)cc1,1.8,98.7,-0.7,6.1,1,84.3
CCOC(=O)CSc1nnc(-c2ccc(NS(=O)(=O)c3ccc(C)cc3)cc2)o1,-1.4,-1.4*,7.8,9.1,0.8,·
O=S1(=O)Nc2c(ccc3cccnc23)-c2ccccc21,-1.5,-8.0*,4.6,9.6,0.9,85.4
O=c1c2c3c(sc2n2cnnc2n1C1CCCCC1)CCC3,·,117.4,20.1*,7.2,0.9,113.7
CCOc1ccc(NCc2nnc(SCC(=O)Nc3cc(C)on3)n2-c2ccc(OC)cc2)cc1,12.3,98.9,8.3,25.1*,0.9,102.1
CCOC(=O)NC(NC(=O)OCC)C(=O)c1ccccc1,3.6,108.3,-0.3,5.4,0.9,93.2
Cc1ccc2cc(CN(CC3CCCO3)C(=O)c3ccco3)c(=O)[nH]c2c1C (centres undefined),6.0,140.5,-5.9,4.2,0.9,84.3
COc1cccc(OCc2nnc(SCC(=O)NCc3ccco3)n2CCc2ccccc2)c1,18.3,93.4,6.7,-4.8,0.9,92.9
CCOP(=O)(c1ccccc1Cl)C1(O)CCCCC1 (centres undefined),10.5,-28.2*,-2.3,10.6,0.9,81.8
SMILES,AP ELISA ortho,HER2 expr 66K,MMP13 inh,E coli RNAP,TNAP act mid DEA,SKBR3 24h inh
O=S(=O)(Nc1cccc2ncccc12)c1cccs1,2.2,-7.3*,-2.3,0.8,1.2,·
Cc1ccc(C(c2sc3nc(C)nn3c2O)N2CCN(c3ccccc3F)CC2)cc1 (centres undefined),4.0,-18.1*,1.9,1.4,1,92.7
Cc1ccc(-n2c(N)c(C(N)=O)sc2=S)c(C)c1,-4.5,132.3,0.3,14.2,0.9,·
Cc1c(CCC#N)c(N2CCN(C3CCCCC3)CC2)n2c(nc3ccccc32)c1C#N,8.1,-15.9*,2.4,6.1,0.9,6.0*
Cc1ccccc1-n1nc2c(c1NC(=O)c1cc3ccccc3oc1=O)CS(=O)(=O)C2,8.6,1.1*,-1.7,6.2,0.9,·
Nc1nc(-c2ccco2)c(-c2ccco2)s1,3.2,92.9,4.7,11.9,0.9,·
COc1ccc(CCNC(=O)CSc2nc(N)c(C#N)c(-c3cccs3)c2C#N)cc1OC,12.6,1.8*,2.3,6.6,1,58.6
CNC(=O)c1c(C)nc(SCC(=O)NCc2ccc(OC)cc2)c(C#N)c1-c1ccco1,10.7,-33.0*,0.3,7.1,0.9,·
Cc1ccc2[nH]c(=O)c(C(c3nnnn3CC3CCCO3)N3CCCc4ccccc43)cc2c1 (centres undefined),-5.0,116.0,-7.2,-0.7,1,103.2
Cc1nnc(SCc2nnc(-c3ccccc3Br)o2)n1-c1ccccc1,26.1,-12.3*,-3.4,6.3,0.9,·
CN(C)c1ccc(NC(=O)Cn2cc3c(n2)CCCC3)cc1,3.8,77.4,4.2,2.1,0.8,·
COc1c(Cl)ccc(Cl)c1C(=O)OCC(=O)O,7.0,93.9,-5.8,2.7,0.9,81.8
O=C(CN(Cc1cccs1)C(=O)CNC(=O)c1ccco1)NC1CCCCC1,4.9,91.4,-1.3,8.3,0.9,·
Cc1ccc(C)c(-n2c(N)c(C(N)=O)sc2=S)c1,7.3,71.0,4.0,40.1*,1,·
Cn1cc(S(=O)(=O)Cc2ccc(F)cc2)c2ccccc21,30.7,93.6,-1.8,-7.1,0.9,·
O=c1[nH]c(C2CCCN(S(=O)(=O)c3ccccc3)C2)nc2c1nnn2Cc1ccccc1F (centres undefined),-0.7,53.5,2.6,-2.9,1.1,31.2*
Clc1ccc(Cc2nn3c(Cn4nnc5ccccc54)nnc3s2)cc1,4.6,76.0,-2.5,·,1,86.4
CC(NS(=O)(=O)c1ccc(Cl)cc1)C(c1cccs1)N1CCN(C)CC1 (centres undefined),·,119.9,0.3,·,·,·
O=c1cccc(-c2ccccc2)[nH]1,-2.7,-26.1*,2.2,13.7,1,100.2
COc1ccc(C2C(C(C)=O)=C(C)N=c3s/c(=C\c4cc(C)n(C)c4C)c(=O)n32)c(OC)c1 (centres undefined),9.8,55.8,18.3*,·,0.7,·
CSc1nnc(-c2ccccc2)o1,-9.0,97.2,-2.7,2.0,0.9,·
